Source: ChEMBL document CHEMBL4041548, “Ester Prodrugs of IHVR-19029 with Enhanced Oral Exposure and Prevention of Gastrointestinal Glucosidase Interaction” (ACS Med Chem Lett, 2017)
Activity calls are given as the source filed them. The calls are words filed in the database; no cut-off is given here.

Experiments:
[1] = Inhibition of endoplasmic reticulum alpha-glucosidase in HEK293 cells infected with DENV assessed as reduction in viral infection; type: cell-based; details: Homo sapiens
Bos taurus = organism: Bos taurus; experiment: Inhibition of endoplasmic reticulum alpha-glucosidase in MDBK cells infected with Bovine Viral Diarrhea virus assessed as reduction in BVDV envelope glycoprotein E2 level at 3 to 100 uM by immunoblot analysis; type: cell-based
Outline: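 MDBK cells infected with BVDV, then treated with various concentrations of the compounds. Cell lysates were run on SDS-PAGE and immunoblotted for the E2 envelope glycoprotein, looking for a mobility shift and lower intensity, with β-actin as internal control.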

[2] = Inhibition of pig liver endoplasmic reticulum alpha glucosidase-2 using 4-methylumbelliferyl-alpha-D-glucoside as substrate measured after 60 mins by fluorescence analysis; design: species or system Sus scrofa
[3] = Metabolic stability in mouse plasma assessed as parent compound remaining at 5 uM measured after 2 hrs by LC-MS/MS analysis; type: ADME, cell-free; details: read-out: Stability
Outline: (§1)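 Compounds incubated in human or mouse plasma for 2 h. Percent remaining and percent conversion to the parent were determined.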

[4] = Half life in BALB/c mouse at 100 mg/kg, po administered as single dose by LC-MS/MS analysis; type: ADME, organism-based; details: in vivo
Outline: (§2)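 Male BALB/c mice dosed with the prodrugs or the parent orally (25 or 100 mg/kg) or intravenously (5 mg/kg). The parent compound was quantified in plasma and PK parameters were derived from it. The first sampling point was 5 min post-dose, and prodrugs were tracked up to 4 h.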

Liver [5] = experiment: Half life in pooled mouse liver microsomes at 200 uM by LC-MS/MS analysis; type: ADME, microsome; details: microsomes, 200 µM
Outline: (§3)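 Prodrugs or parent incubated in pooled human or mouse liver microsomes for up to 60 min, with or without cofactor. Percent remaining and percent conversion to the parent were measured.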

[6] = Cmax in BALB/c mouse at 100 mg/kg, po administered as single dose by LC-MS/MS analysis; type: ADME, organism-based; design: dose 100 mg/kg, route oral; details: in vivo; outline: as §2
[7] = Cmax in BALB/c mouse at 5 mg/kg, iv as bolus administration by LC-MS/MS analysis; type: ADME, organism-based; design: dose 5 mg/kg, route intravenous; details: in vivo; outline: as §2
Mus musculus [8] = experiment: AUC(0 to infinity) in BALB/c mouse at 25 mg/kg, po administered as single dose by LC-MS/MS analysis; type: ADME, organism-based; design: dose 25 mg/kg, time infinity, route oral; details: in vivo
Liver [9] = experiment: Metabolic stability in pooled human liver microsomes assessed as parent compound remaining at 200 uM measured after 60 mins by LC-MS/MS analysis; type: ADME, microsome; details: microsomes, 1 h, 200 µM; outline: as §3
[10] = Metabolic stability in pooled mouse liver microsomes assessed as parent compound remaining at 200 uM measured after 60 mins in presence of NADPH and UDPGA by LC-MS/MS analysis; type: ADME, microsome; details: read-out: Stability; outline: as §3
[11] = Metabolic stability in human intestinal S9 fraction assessed as parent compound level at 200 uM measured after 1 hr in presence or absence of NADPH by LC-MS/MS analysis; type: ADME, Intestine; details: read-out: Stability
Outline: (§4)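 Compounds incubated with intestinal S9 fraction for 1 h. Percent prodrug remaining and percent conversion to the parent were measured.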

[12] = Volume of distribution at steady state in BALB/c mouse at 5 mg/kg, iv as bolus administration by LC-MS/MS analysis; type: ADME, organism-based; details: in vivo, read-out: Vdss; outline: as §2
[13] = Metabolic stability in human plasma assessed as parent compound remaining at 5 uM measured after 2 hrs by LC-MS/MS analysis; type: ADME, cell-free; details: read-out: Stability; outline: as §1
[14] = Half life in BALB/c mouse at 25 mg/kg, po administered as single dose by LC-MS/MS analysis; type: ADME, organism-based; details: in vivo; outline: as §2
[15] = Half life in BALB/c mouse at 5 mg/kg, iv as bolus administration by LC-MS/MS analysis; type: ADME, organism-based; details: in vivo; outline: as §2
[16] = Inhibition of endoplasmic reticulum alpha-glucosidase in human Huh7.5 cells infected with DENV assessed as reduction in viral growth by measuring DENV RNA level by qRT-PCR method; type: cell-based
Outline: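 Huh7.5 cells infected with dengue virus and treated with a concentration series of the compounds (n = 4). DENV RNA was quantified by qRT-PCR and the EC50 was calculated.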

[17] = Stability in simulated gastric fluid assessed as parent compound remaining at 5 uM measured after 4 hrs by LC-MS/MS analysis
Outline: (§5)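 Chemical stability assessed by incubation in simulated gastric fluid and simulated intestinal fluid; percent of compound remaining was measured.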

[18] = Clearance in BALB/c mouse at 5 mg/kg, iv as bolus administration by LC-MS/MS analysis; type: ADME, organism-based; details: in vivo; outline: as §2
[19] = Metabolic stability in pooled human liver microsomes assessed as parent compound remaining at 200 uM measured after 60 mins in presence of NADPH and UDPGA by LC-MS/MS analysis; type: ADME, microsome; details: read-out: Stability; outline: as §3
[20] = Stability in simulated intestinal fluid assessed as parent compound remaining at 5 uM measured after 4 hrs by LC-MS/MS analysis; outline: as §5
[21] = Cmax in BALB/c mouse at 25 mg/kg, po administered as single dose by LC-MS/MS analysis; type: ADME, organism-based; design: dose 25 mg/kg, route oral; details: in vivo; outline: as §2
Mus musculus [22] = experiment: AUC(0 to infinity) in BALB/c mouse at 5 mg/kg, iv as bolus administration by LC-MS/MS analysis; type: ADME, organism-based; design: dose 5 mg/kg, time infinity, route intravenous; details: in vivo
Mus musculus [23] = experiment: AUC(0 to infinity) in BALB/c mouse at 100 mg/kg, po administered as single dose by LC-MS/MS analysis; type: ADME, organism-based; design: dose 100 mg/kg, time infinity, route oral; details: in vivo
[24] = Tmax in BALB/c mouse at 100 mg/kg, po administered as single dose by LC-MS/MS analysis; type: ADME, organism-based; details: in vivo; outline: as §2
[25] = Metabolic stability in mouse intestinal S9 fraction assessed as parent compound level at 200 uM measured after 1 hr in presence or absence of NADPH by LC-MS/MS analysis; type: ADME, Intestine; details: read-out: Stability; outline: as §4
Liver [26] = experiment: Metabolic stability in pooled mouse liver microsomes assessed as parent compound remaining at 200 uM measured after 60 mins by LC-MS/MS analysis; type: ADME, microsome; details: microsomes, 1 h, 200 µM; outline: as §3
[27] = Inhibition of pig liver endoplasmic reticulum alpha glucosidase-1 using 4-methylumbelliferyl-alpha-D-glucoside as substrate measured after 90 mins by fluorescence analysis; design: species or system Sus scrofa
Liver [28] = experiment: Half life in pooled human liver microsomes at 200 uM by LC-MS/MS analysis; type: ADME, microsome; details: microsomes, 200 µM; outline: as §3
[29] = Tmax in BALB/c mouse at 25 mg/kg, po administered as single dose by LC-MS/MS analysis; type: ADME, organism-based; details: in vivo; outline: as §2

**Q.** With CCCCN1C[C@H](O)[C@@H](O)[C@H](O)[C@H]1CO [MIGLUSTAT] as the molecule, how does the EC50 [1] read?
**A.** The EC50 was 56.4 µM.

**Q.** With CCC(O)(CC)CCCCCCN1C[C@H](O)[C@@H](O)[C@H](O)[C@H]1CO as the molecule, how does the EC50 [1] read?
**A.** The EC50 was 2.2 µM.

**Q.** With CCCCCCCCCN1C[C@H](O)[C@@H](O)[C@H](O)[C@H]1CO as the molecule, how does the EC50 [1] read?
**A.** The EC50 was 7.1 µM.

**Q.** For OC[C@H]1NC[C@H](O)[C@@H](O)[C@@H]1O [DUVOGLUSTAT], which EC50 [1] is on record?
**A.** The EC50 was 364 µM.

**Q.** With CC(C)(C)NC(=O)N(CCCCCCN1C[C@H](O)[C@@H](O)[C@H](O)[C@H]1CO)C1CCCCC1 as the molecule, how does the inhibition (Bos taurus) read?
**A.** The inhibition was “Active”.

**Q.** And the IC50 [2]?
**A.** Its IC50 is 27.8 µM.

**Q.** What about the remaining at 2 h, 5 µM [3] of the same molecule?
**A.** Its remaining at 2 h, 5 µM is 93%.

**Q.** And the half-life [4]?
**A.** The half-life was 5.46 h.

**Q.** What about the t1/2 (Liver [5]) of the same molecule?
**A.** Its t1/2 is 1.57 h.

**Q.** What about the Cmax [6] of the same molecule?
**A.** Its Cmax is 915 ng/mL.

**Q.** And the Cmax [7]?
**A.** The Cmax was 2840 ng/mL.

**Q.** And the AUC (Mus musculus [8])?
**A.** Its AUC is 150 ng·mL·h.

**Q.** What about the Stability (Liver [9]) of the same molecule?
**A.** Its Stability is 99%.

**Q.** And the remaining at 1 h, 200 µM [10]?
**A.** Its remaining at 1 h, 200 µM is 63%.

**Q.** What about the remaining at 1 h, 200 µM [11] of the same molecule?
**A.** The remaining at 1 h, 200 µM was 76 to 95%.

**Q.** What about the Vd [12] of the same molecule?
**A.** Its Vd is 2.13 L/kg.

**Q.** And the remaining at 2 h, 5 µM [13]?
**A.** Its remaining at 2 h, 5 µM is 109%.

**Q.** And the half-life [14]?
**A.** Its half-life is 5.19 h.

**Q.** And the half-life [15]?
**A.** Its half-life is 0.98 h.

**Q.** And the EC50 [16]?
**A.** Its EC50 is 4.1 µM.

**Q.** What about the Stability [17] of the same molecule?
**A.** Its Stability is 109%.

**Q.** What about the clearance [18] of the same molecule?
**A.** The clearance was 70 mL/min/kg.

**Q.** What about the remaining at 1 h, 200 µM [19] of the same molecule?
**A.** Its remaining at 1 h, 200 µM is 68%.

**Q.** And the Stability [20]?
**A.** Its Stability is 114%.

**Q.** What about the Cmax [21] of the same molecule?
**A.** Its Cmax is 184 ng/mL.

**Q.** And the AUC (Mus musculus [22])?
**A.** Its AUC is 1191 ng·mL·h.

**Q.** What about the AUC (Mus musculus [23]) of the same molecule?
**A.** The AUC was 996 ng·mL·h.

**Q.** What about the Tmax [24] of the same molecule?
**A.** Its Tmax is 0.5 h.

**Q.** What about the remaining at 1 h, 200 µM [25] of the same molecule?
**A.** The remaining at 1 h, 200 µM was 76 to 95%.

**Q.** What about the EC50 [1] of the same molecule?
**A.** The EC50 was 1.2 µM.

**Q.** What about the Stability (Liver [26]) of the same molecule?
**A.** The Stability was 96%.

**Q.** What about the IC50 [27] of the same molecule?
**A.** The IC50 was 0.81 µM.

**Q.** And the t1/2 (Liver [28])?
**A.** The t1/2 was 1.73 h.

**Q.** What about the Tmax [29] of the same molecule?
**A.** The Tmax was 0.25 h.

**Q.** With OC[C@@H]1[C@@H](O)[C@H](O)[C@@H](O)CN1CCCCCCOc1cc(F)ccc1F as the molecule, how does the EC50 [1] read?
**A.** Its EC50 is 0.5 µM.
